From article PMC5453637 (Translational research : the journal of laboratory and …, 2016)
pEC50: −log10 of the molar value. Values joined by “and” are separate entries in the source; they are usually repeats but may differ in a detail not shown here. Equal entries are not always repeated.

Key:
[1] = biological target: T1, human wild-type CFTR (Homo sapiens, UniProt P13569); assay: Plate reader assay of CFTR activity; format: cell-based; settings: read-out: EC50 CFTR activation; as stated in abstract
T1 sequence (P13569 whole entry): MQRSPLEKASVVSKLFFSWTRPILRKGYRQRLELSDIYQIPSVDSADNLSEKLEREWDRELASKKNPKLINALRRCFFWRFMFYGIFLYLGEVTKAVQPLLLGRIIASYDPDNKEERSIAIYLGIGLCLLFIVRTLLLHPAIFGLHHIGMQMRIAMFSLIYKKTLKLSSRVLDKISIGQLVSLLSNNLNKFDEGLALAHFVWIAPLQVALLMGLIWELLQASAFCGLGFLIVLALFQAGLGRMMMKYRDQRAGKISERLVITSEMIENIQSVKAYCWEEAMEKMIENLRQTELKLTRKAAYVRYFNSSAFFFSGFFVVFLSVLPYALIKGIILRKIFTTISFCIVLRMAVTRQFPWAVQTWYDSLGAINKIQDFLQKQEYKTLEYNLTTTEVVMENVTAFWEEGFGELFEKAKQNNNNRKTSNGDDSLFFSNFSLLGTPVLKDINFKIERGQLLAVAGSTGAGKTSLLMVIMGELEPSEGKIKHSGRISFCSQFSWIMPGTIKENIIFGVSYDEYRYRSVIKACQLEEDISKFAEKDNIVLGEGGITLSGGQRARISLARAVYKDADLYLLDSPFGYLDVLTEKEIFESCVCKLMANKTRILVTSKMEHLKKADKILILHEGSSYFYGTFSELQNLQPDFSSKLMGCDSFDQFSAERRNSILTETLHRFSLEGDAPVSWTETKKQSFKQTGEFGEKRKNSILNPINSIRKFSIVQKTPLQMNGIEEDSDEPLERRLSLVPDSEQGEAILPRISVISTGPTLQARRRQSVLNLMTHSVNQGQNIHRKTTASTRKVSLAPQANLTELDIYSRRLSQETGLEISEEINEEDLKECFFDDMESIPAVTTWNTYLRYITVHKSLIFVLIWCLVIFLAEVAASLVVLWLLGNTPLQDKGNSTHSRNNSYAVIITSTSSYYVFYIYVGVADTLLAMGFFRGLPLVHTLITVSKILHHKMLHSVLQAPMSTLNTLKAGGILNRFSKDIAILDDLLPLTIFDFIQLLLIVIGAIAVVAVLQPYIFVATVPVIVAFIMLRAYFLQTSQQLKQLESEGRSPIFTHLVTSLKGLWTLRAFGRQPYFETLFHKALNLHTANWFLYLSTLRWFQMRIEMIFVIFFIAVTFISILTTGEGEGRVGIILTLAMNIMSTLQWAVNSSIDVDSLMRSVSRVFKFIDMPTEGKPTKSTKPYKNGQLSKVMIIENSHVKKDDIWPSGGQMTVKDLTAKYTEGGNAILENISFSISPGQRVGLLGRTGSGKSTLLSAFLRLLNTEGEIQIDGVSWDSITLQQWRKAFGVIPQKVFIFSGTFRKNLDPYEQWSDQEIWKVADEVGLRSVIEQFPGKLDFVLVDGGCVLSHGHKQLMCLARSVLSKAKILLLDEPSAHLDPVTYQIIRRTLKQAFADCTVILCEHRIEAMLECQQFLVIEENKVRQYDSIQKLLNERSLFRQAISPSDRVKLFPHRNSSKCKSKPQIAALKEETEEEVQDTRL
Summary of the method: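 FRT cells co-expressing human wild-type CFTR and YFP-H148Q were plated at 20,000 cells/well and used 24–48 h later. After 3 PBS washes, cells were incubated 10 min with test compound plus 125 nM forskolin. Fluorescence was recorded 2 s at baseline, then 12 s after adding PBS with 137 mM Cl⁻ replaced by I⁻. Initial iodide influx rate came from exponential regression. EC50 was taken from full concentration-dependence data, n=3.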

[2] = biological target: T1, human wild-type CFTR; assay: Whole-cell patch-clamp in FRT cells; format: cell-based
[3] = biological target: T1, human wild-type CFTR; assay: Inside-out patch-clamp; format: biochemical; settings: 1 μM, after submaximal ATP and catalytic subunit of protein kinase A
Summary of the method: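 Inside-out macro-patches were taken from FRT cells stably expressing human wild-type CFTR using large pipette tips (3–5 MΩ). Pipette: 150 mM NMDG-Cl, 3 CaCl2, 2 MgCl2, 10 Na-HEPES, pH 7.3. Test compound (1 μM) followed. Steps of 600 ms ran −100 to +100 mV in 20 mV increments from −60 mV holding, 4 s apart; filtered 1 kHz, sampled 5 kHz. Three experiment sets.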

[4] = system: cellular cAMP; assay: cAMP immunoassay in FRT cells; format: cell-based, rat; settings: 10 μM, 10 min, alone or with 90 nM forskolin
Summary of the method: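 FRT cells in 12-well plates received vehicle, 10 μM test compound with or without 90 nM forskolin, or 20 μM forskolin alone, for 10 min at 37°C. Cells were lysed by freeze-thaw and centrifuged (600g, 10 min, 4°C). cAMP was measured by immunoassay.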

[5] = system: cellular cGMP; assay: cGMP immunoassay in FRT cells; format: cell-based, rat; settings: 10 μM, 10 min
Summary of the method: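 FRT cells received 10 μM test compound or vehicle for 10 min at 37°C. They were lysed by freeze-thaw and cleared by centrifugation (600g, 10 min, 4°C). cGMP was measured by immunoassay.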

[6] = system: cytoplasmic Ca^2+; assay: Cytoplasmic calcium measurement; format: cell-based, rat; settings: 10 μM, 2 min, added alone
Summary of the method: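 FRT cells were loaded with Fluo-4 NW 48 h after plating. They were pretreated 2 min with 10 μM test compound or vehicle, then given 100 μM ATP as calcium agonist. Cytoplasmic Ca2+ was read as Fluo-4 fluorescence (ex/em 494/516 nm) in a plate reader with syringe pumps.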

[7] = Stability in simulated gastric fluid; format: physicochemical; settings: 10 μM, pH 2, 37°C, 3 hour
Summary of the method: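 Test compound (10 μM) was incubated 0 or 3 h at 37°C in simulated gastric fluid (NaCl, 0.7% HCl, pH 2). Remaining compound was measured by LC/MS chromatography. n=3.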

[8] = In vitro metabolic stability in human liver microsomes; format: in vitro ADME; settings: 1 mM NADPH, 37°C
Summary of the method: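 Test compound was incubated at 37°C for specified times with human liver microsomes (1 mg protein/mL) in 100 mM potassium phosphate with 1 mM NADPH. Samples were chilled on ice and extracted with ice-cold ethyl acetate. Supernatant was dried, redissolved in acetonitrile:water 3:1 and quantified by LC/MS: 5–95% acetonitrile gradient over 16 min, 0.2 mL/min, ESI(+), m/z 100–1500.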

[9] = system: scopolamine-induced constipation; assay: Scopolamine-induced mouse model of acute constipation; format: in vivo, mice
Summary of the method: (§1)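 Female CD1 mice, 8–10 weeks, were made constipated with loperamide 0.3 mg/kg ip or scopolamine 0.5 mg/kg ip. Test compound 10 mg/kg (saline with 5% DMSO and 10% Kolliphor HS 15) or vehicle was given ip or orally, 1 h before or 1 h after the inducer. Mice sat in metabolic cages with food and water. Stool was collected 3 h for weight, pellet number and water content (dried 80°C, 24 h). n=4 mice/group.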

[10] = system: loperamide-induced constipation; assay: Loperamide-induced mouse model of constipation; format: in vivo, mice
Summary of the method: as §1

[11] = system: C3H/HeJ mice; assay: Genetic mouse model of chronic constipation; format: in vivo
[12] = system: C3H/HeOuJ mice; assay: Wild-type control mice; format: in vivo; settings: 10 mg/kg
Summary of the method: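 Female C3H/HeJ (Tlr4 mutant, chronically constipated) and background C3H/HeOuJ mice, 8–11 weeks, were studied as paired animals. They received test compound 10 mg/kg orally in saline with 5% DMSO and 10% Kolliphor HS 15, or vehicle, at zero time, then went into metabolic cages. Stool was collected 4 h for weight, pellet count and water content ([wet − dry]/wet after drying 80°C, 24 h). n=10 mice/group.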

[13] = system: enteroids generated from normal human duodenum and jejunum; assay: Swelling measurements in human enteroids; format: cell-based
Summary of the method: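 Enteroids came from adult duodenal/jejunal endoscopic biopsies, grown on coverglass dishes. Medium was replaced with Advanced DMEM/F12 and cytoplasm labelled with calcein green-AM, 1 h at 37°C. Forskolin was added, […], and/or test compound at 5 μM; test compound went in 10 min before forskolin when combined. Confocal images were taken every 10 min at 37°C, 5% CO2. Result was percent increase in enteroid area over initial area, e.g. at 40 min.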

[14] = system: cellular cAMP; settings: cited from earlier work
[15] = system: loperamide-induced constipation; settings: cited from earlier work
[16] = cited from earlier work
[17] = mice, rapid hepatic metabolism; cited from earlier work
[18] = system: CFTR-deficient mice; settings: cited from earlier work

## Nc1ccc([N+](=O)[O-])cc1-c1nc2ccccc2n(Cc2ccccc2)c1=O [CFTRact-J027]
[1]
  pEC50: ~6.70
[2]; 1 μM extracellular, after 150 nM forskolin (~25% maximal stimulation)
  Increase of CFTR activity (whole-cell current): more than 4 fold
[3]
  CFTR activity in inside-out patch: strongly increased CFTR activity
[4]
  Cellular cAMP: did not elevate cellular cAMP
[5]
  Cellular cGMP: did not elevate cellular cGMP
[6]
  Cytoplasmic Ca^2+: nor did it elevate cytoplasmic Ca^2+
[7]
  Stability in simulated gastric fluid: no compound degradation
[8]; 1 mg protein/mL, CFTRact-J027 as printed
  Elimination half-life in human hepatic microsomes: ~ 35 min and 35 min
[8]; human hepatic microsomes
  Compound remaining at 60 minutes: 34%
[9]; 10 mg/kg ip, 1 hour after scopolamine
  Efficacy on stool parameters, given after development of constipation: effective
[9]; 10 mg/kg po, 1 hour after scopolamine
  Efficacy on stool parameters, given orally after development of constipation: not effective
[9]; 10 mg/kg po, 1 hour before scopolamine 0.5 mg/kg ip
  Stool parameters (3-hour stool weight, pellet number, water content): normalization of stool parameters
[9]; in mice
  Duration of effect: 3 to 4 h
[10]; 10 mg/kg ip, 1 hour after loperamide 0.3 mg/kg ip
  Efficacy on stool parameters, given after development of constipation: effective
[10]; 10 mg/kg po, 1 hour after loperamide
  Efficacy on stool parameters, given orally after development of constipation: not effective
[11]; 10 mg/kg ip
  Whole-gut transit time: normalized
[11]; 10 mg/kg oral
  4-hour stool weight, pellet number, and water content: to the level of wild-type controls
[12]
  Stool parameters or whole-gut transit time in wild-type control mice: did not affect
[13]; 5 μM, 40 minutes, human jejunal enteroids, no forskolin
  Enteroid size, compound alone: Little or no change
[13]; 0.1 or 0.2 μM forskolin, pretreatment 10 minutes with CFTRact-J027, duodenum and jejunum
  Enteroid swelling response to low forskolin after pretreatment: increased
[13]; human enteroids
  Swelling response relative to maximal (5 μM) forskolin: approximately 50%
[14]
  Cellular cAMP concentration (prior data): does not elevate cellular cAMP concentration
[15]; acute constipation produced by loperamide
  Stool output, stool water content, and intestinal transit: normalized
[15]; oral, mice
  ED50 orally administered, loperamide model: 0.5 mg/kg
[16]; chronic oral high-dose, mice
  Blood counts, serum chemistries, and lung water content: no effect
[16]
  Toxicity: showed no toxicity
[17]
  Systemic exposure following oral administration: minimal systemic exposure
[18]
  Effect in CFTR-deficient mice: no effect

## C=C[C@@]1(C)CC(=O)[C@]2(O)[C@@]3(C)[C@@H](O)CCC(C)(C)[C@@H]3[C@H](O)[C@H](OC(C)=O)[C@@]2(C)O1 [forskolin, reference compound]
[13]; 0.3 μM forskolin, 40 minutes, human jejunal enteroids
  Enteroid area, forskolin alone: small increase in area

## CFTRinh-172 [reference compound]
[2]; 10 μM
  Block of currents activated by forskolin and CFTRact-J027: blocked
